The results in this text go back to ChEMBL document CHEMBL1128396, “Synthesis and biological evaluation of a series of new parenteral optically active 3-[[(N-alkylpyridinium-4'-yl)thio]methyl]-2-oxaisocephems” (1995).

Common to all, as to type: functional
One assay relates to Escherichia coli. The experiment in a line: Antibacterial activity was determined against Escherichia coli NIHJ JC-2 (Gram-negative). An outline of the steps:
(§1)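 2-fold agar dilution on Müller-Hinton agar. Overnight broth cultures were diluted to about 10^6 CFU/mL, and 10^4 CFU/spot was applied to plates with graded drug concentrations. Plates were incubated 18 h at 37 °C.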

Assay [1] has as its system Enterococcus faecalis. Briefly: Antibacterial activity was determined against Enterococcus faecalis ATCC 21212 (Gram-positive). An outline of the steps: as §1
The test system of a further assay is Klebsiella pneumoniae. The experiment in a line: Antibacterial activity was determined against Klebsiella pneumoniae NCTC 9632 (Gram-negative). The procedure, abridged:
as §1

The subject of assay [2] is Mus musculus. Briefly: Antibacterial activity was determined against MRSA 5038 at a challenge dose of 1.00*10e7 (cells/mouse) administered subcutaneously. The conditions noted are these: sc. An outline of the steps:
(§2)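 Cultures were grown overnight at 37 °C in tryptic soy broth (S. aureus, MRSA, E. faecalis) or Müller-Hinton broth (E. coli, S. pneumoniae). Graded doses were given subcutaneously 1 h post-infection. ED50 was calculated by probit from day-7 survival, with 95% confidence limits.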

Assay [3] relates to Mus musculus. Briefly: Antibacterial activity was determined against MRSA 5129 at a challenge dose of 1.38*10e8 (cells/mouse) administered subcutaneously. The conditions noted are these: sc. The procedure, abridged: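 Male ICR mice (~20 g, 10 per dose group) were challenged intraperitoneally with 0.5 mL of about 10-100 times the LD50. Inoculum was an overnight 37 °C tryptic soy broth culture suspended in fresh broth with 5% gastric mucin. Various subcutaneous doses were given 1 h post-infection. Survivors were counted on day 7, and ED50 with 95% confidence limits was derived by probit.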

Assay [4] has as its system Mus musculus. The experiment in a line: Antibacterial activity was determined against Staphylococcus aureus Smith at a challenge dose of 1.32*10e7 (cells/mouse) (sc) administered. An outline of the steps: as §2
In assay [5] the test system is Mus musculus. The experiment in a line: Antibacterial activity was determined against Escherichia coli 29 at a challenge dose of 1.35*10e6 (cells/mouse) administered subcutaneously. The conditions noted are these: sc. The procedure, abridged:
as §2

The test system of the next assay is Pseudomonas aeruginosa. Briefly: Antibacterial activity was determined against Pseudomonas aeruginosa ATCC 10145 (Gram-negative). An outline of the steps: as §1
The test system of assay [6] is Staphylococcus aureus. The experiment in a line: Antibacterial activity was determined against Methicillin-resistant Staphylococcus aureus (MRSA) 5038 (Gram-positive).
The subject of assay [7] is Staphylococcus aureus. Briefly: Antibacterial activity was determined against Staphylococcus aureus FDA 209P (Gram-positive). An outline of the steps: as §1
The test system of assay [8] is Staphylococcus aureus. Briefly: […] was determined against MRSA 5129.
A further assay deals with Serratia marcescens. The experiment in a line: Antibacterial activity was determined against Serratia marcescens ATCC 12648 (Gram-negative). An outline of the steps:
as §1

For assay [9], the system named is Staphylococcus epidermidis. Briefly: Antibacterial activity was determined against Staphylococcus epidermidis ATCC 12228 (Gram-positive). An outline of the steps: as §1
In assay [10] the test system is Enterococcus faecalis. Briefly: In vitro antibacterial activity against clinical isolates Enterococcus faecalis was determined. An outline of the steps:
as §1

Assay [11] relates to Mus musculus. Briefly: Antibacterial activity was determined against MRSA 5120 at a challenge dose of 7.6*10e7 (cells/mouse) administered subcutaneously. The conditions noted are these: sc. The procedure, abridged:
as §2

The test system of assay [12] is Mus musculus. Briefly: Antibacterial activity was determined against Staphylococcus aureus Smith at a challenge dose of 1.32*10e7 (cells/mouse) administered subcutaneously (value in parentheses indicates 95% CL). The conditions noted are these: sc. The procedure, abridged: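 Cultures were grown overnight at 37 °C in tryptic soy broth (S. aureus, MRSA, E. faecalis) or Müller-Hinton broth (E. coli, S. pneumoniae). Graded doses were given subcutaneously 1 h post-infection.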

Assay [13] deals with Mus musculus. The experiment in a line: Antibacterial activity was determined against Enterococcus faecalis C 0063 at a challenge dose of 7.00*10e7 (cells/mouse) administered subcutaneously. The conditions noted are these: sc. An outline of the steps: as §2
Assay [14] has as its system Staphylococcus aureus. The experiment in a line: In vitro antibacterial activity against clinical isolates methicillin-resistant Staphylococcus aureus was determined. The procedure, abridged:
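2-fold agar dilution on Müller-Hinton agar. Overnight broth cultures were diluted to about 10^6 CFU/mL, and 10^4 CFU/spot was applied to plates with graded drug concentrations.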

In assay [15] the test system is Staphylococcus aureus. Briefly: […] was determined against MRSA 5120.
For another assay, the system named is Streptococcus pneumoniae. The experiment in a line: In vitro antibacterial activity against clinical isolates Ampicillin-insensitive Streptococcus pneumoniae was determined. The procedure, abridged: as §1
In assay [16] the test system is Mus musculus. Briefly: Antibacterial activity was determined against Staphylococcus aureus Smith at a challenge dose of 1.32*10e7 (cells/mouse) administered subcutaneously. The conditions noted are these: sc. An outline of the steps:
as §2

Converted amounts (≈) assume the structure as drawn.

The term MIC denotes the lowest concentration found to suppress growth. What is called ED50 is the dose at which the effect has come halfway, by size or by number of responders. For the compound `C[n+]1ccc(SCC2=C(C(=O)O)N3C(=O)[C@@H](NC(=O)/C(=N\OC4CCCC4)c4csc(N)n4)[C@H]3CO2)cc1.O=S(=O)([O-])O`, the MIC against Escherichia coli came out at 0.39 µg/mL; against Enterococcus faecalis [1], 1.56 µg/mL; with Klebsiella pneumoniae, 0.2 µg/mL; with Pseudomonas aeruginosa it was 6.25 µg/mL; against Staphylococcus aureus [6], 3.13 µg/mL; against Staphylococcus aureus [7], 0.05 µg/mL. The MIC worked out at 6.25 µg/mL in the assay with Staphylococcus aureus [8], 1.56 µg/mL in the assay on Serratia marcescens and 0.05 µg/mL in assay [9]. Also, the ED50 in the assay with Mus musculus [2] stood at 3.4 mg/kg; with Mus musculus [3], 3.91 mg/kg; in the assay on Mus musculus [4] it was 0.08 mg/kg; in the assay with Mus musculus [5], 0.09 mg/kg.

Usually MIC50 stands for the lowest concentration that inhibits either 50% of growth or 50% of the strains tested, depending on the study. Low values mean higher susceptibility, high ones lower susceptibility. For orientation: MIC80 means an inhibitory concentration at the 80% level, which refers to growth in some studies and to a panel of isolates in others. Read a high MIC80 as lower susceptibility. A word on the MIC90: it is the lowest concentration that inhibits either 90% of growth or 90% of the strains tested, depending on the study. Read a low MIC90 as higher susceptibility. Consider `CO/N=C(\C(=O)N[C@@H]1C(=O)N2C(C(=O)[O-])=C(C[n+]3cccc4c3CCC4)CS[C@H]12)c1csc(N)n1` [CEFPIROME], for which the MIC with Escherichia coli came out at 0.05 µg/mL (≈ 0.0972 µM); against Enterococcus faecalis [1] it was 25 µg/mL (≈ 48.6 µM); with Klebsiella pneumoniae, 0.05 µg/mL (≈ 0.0972 µM); in the assay with Pseudomonas aeruginosa, 6.25 µg/mL (≈ 12.1 µM); in the assay with Staphylococcus aureus [6] it was 100 µg/mL (≈ 194 µM); in the assay with Staphylococcus aureus [7], 0.39 µg/mL (≈ 0.758 µM). The MIC with Staphylococcus aureus [15] is 50 µg/mL (≈ 97.2 µM); in the assay on Serratia marcescens, 0.2 µg/mL (≈ 0.389 µM); in assay [9] it was 0.39 µg/mL (≈ 0.758 µM). Further, the MIC50 against Enterococcus faecalis [10] is 50 µg/mL (≈ 97.2 µM); against Staphylococcus aureus [14] it was 50 µg/mL (≈ 97.2 µM); in the assay on Streptococcus pneumoniae, 0.39 µg/mL (≈ 0.758 µM). Besides, the MIC80 against Enterococcus faecalis [10] is 100 µg/mL (≈ 194 µM); in the assay on Staphylococcus aureus [14], 100 µg/mL (≈ 194 µM); with Streptococcus pneumoniae, 0.78 µg/mL (≈ 1.52 µM). The MIC90 stood at 100 µg/mL (≈ 194 µM) against Enterococcus faecalis [10], 100 µg/mL (≈ 194 µM) against Staphylococcus aureus [14] and 0.78 µg/mL (≈ 1.52 µM) in the assay with Streptococcus pneumoniae. For the same compound, the ED50 was 27.7 mg/kg with Mus musculus [11], 1.72 mg/kg with Mus musculus [12], 0.64 mg/kg with Mus musculus [5] and over 100 mg/kg in the assay on Mus musculus [13].

For the compound `CN[C@H](CC(C)C)C(=O)N[C@H]1C(=O)N[C@@H](CC(N)=O)C(=O)N[C@H]2C(=O)N[C@H]3C(=O)N[C@H](C(=O)N[C@H](C(=O)O)c4cc(O)cc(O)c4-c4cc3ccc4O)[C@H](O)c3ccc(c(Cl)c3)Oc3cc2cc(c3O[C@@H]2O[C@H](CO)[C@@H](O)[C@H](O)[C@H]2O[C@H]2C[C@](C)(N)[C@H](O)[C@H](C)O2)Oc2ccc(cc2Cl)[C@H]1O` [VANCOMYCIN], the minimal inhibitory concentration (MIC) was over 100 µg/mL against Escherichia coli; 0.78 µg/mL (≈ 0.538 µM) in the assay with Enterococcus faecalis [1]; over 100 µg/mL in the assay on Klebsiella pneumoniae; over 100 µg/mL in the assay with Pseudomonas aeruginosa; 0.78 µg/mL (≈ 0.538 µM) against Staphylococcus aureus [6]; 0.78 µg/mL (≈ 0.538 µM) in the assay with Staphylococcus aureus [7]. The MIC against Staphylococcus aureus [15] was 0.78 µg/mL (≈ 0.538 µM); in the assay on Staphylococcus aureus [8] it was 0.78 µg/mL (≈ 0.538 µM); against Serratia marcescens, over 100 µg/mL; in assay [9], 3.13 µg/mL (≈ 2.16 µM). The ED50 was 2.7 mg/kg with Mus musculus [2], 11.5 mg/kg in the assay on Mus musculus [11], 18.7 mg/kg in the assay on Mus musculus [3] and 3.74 mg/kg with Mus musculus [16]. For the same compound, the MIC50 in the assay on Staphylococcus aureus [14] was 1.56 µg/mL (≈ 1.08 µM). Besides, the MIC80 in the assay on Staphylococcus aureus [14] was determined as 1.56 µg/mL (≈ 1.08 µM). In addition, the MIC90 against Staphylococcus aureus [14] turned out to be 1.56 µg/mL (≈ 1.08 µM).
